Data taken from ChEMBL document CHEMBL1130396, “Angiotensin analogues palmitoylated in positions 1 and 4” (J Med Chem, 1997).
Where a SMILES comes first, the peptide text is derived from it. [ ]: non-standard residue; d: D form. The star is where a group is joined. X1 = CCCCCCCCCCCCCCCC(=O)OCCC(=O)*; Palmitoyl = CCCCCCCCCCCCCCCC(=O)*; X2 = CCCCCCCCCCCCCCCCCC*; Sar = CNCC(=O)O

How the values were obtained:
[1] = biological target: T1, Type-1 angiotensin II receptor (Bos taurus) (UniProt P25104); assay: Relative affinity for type 1 Angiotensin II receptor of bovine adrenocortical membranes compared to angiotensin
T1 sequence (whole entry): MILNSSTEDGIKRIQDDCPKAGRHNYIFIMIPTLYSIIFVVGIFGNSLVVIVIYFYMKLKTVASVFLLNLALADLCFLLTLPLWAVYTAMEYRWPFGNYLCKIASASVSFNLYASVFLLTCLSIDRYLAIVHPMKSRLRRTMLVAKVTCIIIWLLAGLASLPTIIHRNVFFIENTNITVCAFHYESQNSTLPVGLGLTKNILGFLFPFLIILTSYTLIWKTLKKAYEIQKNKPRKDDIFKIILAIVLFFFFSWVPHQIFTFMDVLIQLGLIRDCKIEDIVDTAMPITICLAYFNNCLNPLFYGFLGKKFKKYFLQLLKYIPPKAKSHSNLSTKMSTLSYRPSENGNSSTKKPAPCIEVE
Method in brief: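 Bovine adrenocortical membranes were incubated in 25 mM Tris/HCl (100 mM NaCl, 5 mM MgCl2, 0.2% BSA, pH 7.4) with peptide across 5 × 10^-11–10^-5 M and 30 pM [125I]Ang (final) for 45 min at 22 °C. Bound radioactivity was filtered and gamma-counted, with nonspecific binding defined by 1 µM Ang. […] At least three experiments were run in duplicate.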

[2] = biological target: T2, Type-1 angiotensin II receptor (Oryctolagus cuniculus, UniProt P34976); assay: Negative log of the dose of antagonist (compound) that reduces response of a double dose of […] to that of a single dose, on rabbit aorta; format: functional, tissue-based; settings: for Kb: read-out: pA2 (converted)
T2 sequence (P34976 whole entry): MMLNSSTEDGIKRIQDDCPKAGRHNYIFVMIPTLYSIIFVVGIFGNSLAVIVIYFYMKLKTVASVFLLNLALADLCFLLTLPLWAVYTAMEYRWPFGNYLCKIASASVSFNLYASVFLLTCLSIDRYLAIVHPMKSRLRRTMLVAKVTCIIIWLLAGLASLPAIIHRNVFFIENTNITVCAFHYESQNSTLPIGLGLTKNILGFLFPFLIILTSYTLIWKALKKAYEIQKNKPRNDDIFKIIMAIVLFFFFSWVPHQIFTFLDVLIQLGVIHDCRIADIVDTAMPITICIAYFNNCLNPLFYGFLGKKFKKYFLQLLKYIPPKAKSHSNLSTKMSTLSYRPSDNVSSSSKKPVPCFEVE
Method in brief: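 Rabbit thoracic aorta rings in oxygenated Krebs, pH 7.4, at 37 °C under 2 g tension were preincubated 10 min with single antagonist concentrations. Ang concentration-response curves were then run with and without antagonist. pA2 came from Schild plot, or was estimated from lower doses for long-acting analogues. Duration was followed by Ang curves at 30 min, 1.5 h and 3 h, washing every 20 min. At least three evaluations were done.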

[3] = biological target: T3, Type-1 angiotensin II receptor (Bos taurus, UniProt P25104); assay: Dissociation constant for [125 I] Ang binding to type 1 Angiotensin II receptor of bovine adrenocortical membranes
T3 sequence (P25104 whole entry): T1 sequence (whole entry)

[4] = biological target: T4, Type-1 angiotensin II receptor (Oryctolagus cuniculus) (UniProt P34976); assay: Relative affinity compared to the affinity of angiotensin II(Ang=100%) for Angiotensin II receptor, type 1 on rabbit aorta; format: tissue-based
T4 sequence (whole entry): T2 sequence (P34976 whole entry)

Oryctolagus cuniculus = species: Oryctolagus cuniculus; assay: Negative log of the dose of agonist that produces half-maximal contraction on rabbit aorta; format: functional
Method in brief: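 New Zealand rabbit thoracic aorta rings (5 mm) were held in oxygenated Krebs, pH 7.4, at 37 °C under 2 g tension and equilibrated for 90 min. Isometric contractions were recorded. Cumulative dose-response curves (5 × 10^-11–10^-5 M) were expressed as % of maximal Ang stimulation, and pD2 was taken as the negative log of the dose giving half-maximal contraction. At least three evaluations were done.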

Compound | RA [1] | Kd [3] | pD2 (Oryctolagus cuniculus) | other results
CCCCCCCCCCCCCCCC(=O)Oc1ccc(C[C@H](NC(=O)[C@@H](NC(=O)[C@H](CCCN=C(N)N)NC(=O)CNC)C(C)C)C(=O)N[C@H](C(=O)N[C@@H](Cc2c[nH]cn2)C(=O)N2CCC[C@H]2C(=O)N[C@H](Cc2ccc3ccccc3c2)C(=O)O)C(C)C)cc1 | 2.57 | – | – | –
CNCC(=O)N[C@@H](CCCNC(=N)N)C(=O)N[C@H](C(=O)N[C@@H](Cc1ccc(O)cc1)C(=O)N[C@H](C(=O)N[C@@H](Cc1cnc[nH]1)C(=O)N1CCC[C@H]1C(=O)N[C@H](Cc1ccc2ccccc2c1)C(=O)O)C(C)C)C(C)C | – | 0.0166 µM | – | Kb [2]: 0.00794 µM
CNCC(=O)N[C@@H](CCCN=C(N)N)C(=O)N[C@H](C(=O)N[C@@H](Cc1ccc(O)cc1)C(=O)N[C@H](C(=O)N[C@@H](Cc1c[nH]cn1)C(=O)N1CCC[C@H]1C(=O)N[C@H](Cc1ccccc1)C(=O)O)C(C)C)C(C)C | 407 | – | – | RA [4]: 174
CC(C)[C@H](NC(=O)[C@H](CCCNC(=N)N)NC(=O)[C@@H](N)CO)C(=O)N[C@@H](Cc1ccc(O)cc1)C(=O)N[C@H](C(=O)N[C@@H](Cc1cnc[nH]1)C(=O)N1CCC[C@H]1C(=O)N[C@@H](Cc1ccccc1)C(=O)O)C(C)C (H-SRVYVHPF-OH) | – | 0.00759 µM | – | –
CC(=O)N[C@@H](CO)C(=O)N[C@@H](CCCN=C(N)N)C(=O)N[C@H](C(=O)N[C@@H](Cc1ccc(O)cc1)C(=O)N[C@H](C(=O)N[C@@H](Cc1c[nH]cn1)C(=O)N1CCC[C@H]1C(=O)N[C@H](Cc1cccc2ccccc12)C(=O)O)C(C)C)C(C)C | 1.78 | – | – | pA2 [2]: 6.99; pKd [3]: 6.49
CCCCCCCCCCCCCCCC(=O)Oc1ccc(C[C@H](NC(=O)[C@@H](NC(=O)[C@H](CCCN=C(N)N)NC(=O)CNC)C(C)C)C(=O)N[C@H](C(=O)N[C@@H](Cc2c[nH]cn2)C(=O)N2CCC[C@H]2C(=O)N[C@@H](Cc2ccccc2)C(=O)O)C(C)C)cc1 [listing 1 of 2 here] | – | 0.00355 µM | – | Kb [2]: 0.0363 µM
CCCCCCCCCCCCCCCC(=O)Oc1ccc(C[C@H](NC(=O)[C@@H](NC(=O)[C@H](CCCN=C(N)N)NC(=O)CNC)C(C)C)C(=O)N[C@H](C(=O)N[C@@H](Cc2c[nH]cn2)C(=O)N2CCC[C@H]2C(=O)N[C@H](Cc2ccccc2)C(=O)O)C(C)C)cc1 | 162 | – | – | –
CC[C@H](C)[C@H](NC(=O)[C@H](Cc1ccc(O)cc1)NC(=O)[C@@H](NC(=O)[C@H](CCCNC(=N)N)NC(=O)[C@@H](N)CC(=O)O)C(C)C)C(=O)N[C@@H](Cc1cnc[nH]1)C(=O)N1CCC[C@H]1C(=O)N[C@@H](Cc1ccccc1)C(=O)O [ANGIOTENSIN II] | 100 | – | 8.33 | RA [4]: 100
CC(C)[C@H](NC(=O)[C@H](CCCN=C(N)N)NC(=O)CCO)C(=O)N[C@@H](Cc1ccc(O)cc1)C(=O)N[C@H](C(=O)N[C@@H](Cc1c[nH]cn1)C(=O)N1CCC[C@H]1C(=O)N[C@@H](Cc1ccccc1)C(=O)O)C(C)C | 5.53 | 0.105 µM | 7.23 | RA [4]: 7.95
CCCCCCCCCCCCCCCC(=O)OC[C@H](NC(C)=O)C(=O)N[C@@H](CCCN=C(N)N)C(=O)N[C@H](C(=O)N[C@@H](Cc1ccc(O)cc1)C(=O)N[C@H](C(=O)N[C@@H](Cc1c[nH]cn1)C(=O)N1CCC[C@H]1C(=O)N[C@@H](Cc1ccccc1)C(=O)O)C(C)C)C(C)C (Ac-S(Palmitoyl)RVYVHPF-OH) | 1.17 | – | <5.5 | –
CCCCCCCCCCCCCCCC(=O)OC[C@H](NC(C)=O)C(=O)N[C@@H](CCCN=C(N)N)C(=O)N[C@H](C(=O)N[C@@H](Cc1ccc(O)cc1)C(=O)N[C@H](C(=O)N[C@@H](Cc1c[nH]cn1)C(=O)N1CCC[C@H]1C(=O)N[C@H](Cc1cccc2ccccc12)C(=O)O)C(C)C)C(C)C | 0.21 | – | – | pA2 [2]: < 5.5; pKd [3]: 5.65
CCCCCCCCCCCCCCCCCCOc1ccc(C[C@H](NC(=O)[C@@H](NC(=O)[C@H](CCCNC(=N)N)NC(=O)CNC)C(C)C)C(=O)N[C@H](C(=O)N[C@@H](Cc2cnc[nH]2)C(=O)N2CCC[C@H]2C(=O)N[C@@H](Cc2ccccc2)C(=O)O)C(C)C)cc1 (H-[Sar]RVY(X2)VHPF-OH) | – | 1.55 µM | – | –
CC(=O)N[C@@H](CO)C(=O)N[C@@H](CCCN=C(N)N)C(=O)N[C@H](C(=O)N[C@@H](Cc1ccc(O)cc1)C(=O)N[C@H](C(=O)N[C@@H](Cc1c[nH]cn1)C(=O)N1CCC[C@H]1C(=O)N[C@@H](Cc1ccccc1)C(=O)O)C(C)C)C(C)C (Ac-SRVYVHPF-OH) | 32.4 | 0.0178 µM | 7.54 | RA [4]: 16.2
CNCC(=O)N[C@@H](CCCN=C(N)N)C(=O)N[C@H](C(=O)N[C@@H](Cc1ccc(O)cc1)C(=O)N[C@H](C(=O)N[C@@H](Cc1c[nH]cn1)C(=O)N1CCC[C@H]1C(=O)N[C@@H](Cc1ccccc1)C(=O)O)C(C)C)C(C)C | – | – | 8.57 | –
CCCCCCCCCCCCCCCC(=O)OCCC(=O)N[C@@H](CCCN=C(N)N)C(=O)N[C@H](C(=O)N[C@@H](Cc1ccc(O)cc1)C(=O)N[C@H](C(=O)N[C@@H](Cc1c[nH]cn1)C(=O)N1CCC[C@H]1C(=O)N[C@@H](Cc1ccccc1)C(=O)O)C(C)C)C(C)C (X1-RVYVHPF-OH) | 0.21 | 2.75 µM | 5.46 | RA [4]: 0.13
CCCCCCCCCCCCCCCC(=O)OC[C@H](NC(C)=O)C(=O)N[C@@H](CCCNC(=N)N)C(=O)N[C@H](C(=O)N[C@@H](Cc1ccc(O)cc1)C(=O)N[C@H](C(=O)N[C@@H](Cc1cnc[nH]1)C(=O)N1CCC[C@H]1C(=O)N[C@@H](Cc1ccccc1)C(=O)O)C(C)C)C(C)C (Ac-S(Palmitoyl)RVYVHPF-OH) | – | 0.49 µM | – | –
CNCC(=O)N[C@@H](CCCN=C(N)N)C(=O)N[C@H](C(=O)N[C@@H](Cc1ccc(O)cc1)C(=O)N[C@H](C(=O)N[C@@H](Cc1c[nH]cn1)C(=O)N1CCC[C@H]1C(=O)N[C@H](Cc1ccc2ccccc2c1)C(=O)O)C(C)C)C(C)C | 34.7 | – | – | –
CC(C)[C@H](NC(=O)[C@H](CCCN=C(N)N)NC(=O)CCO)C(=O)N[C@@H](Cc1ccc(O)cc1)C(=O)N[C@H](C(=O)N[C@@H](Cc1c[nH]cn1)C(=O)N1CCC[C@H]1C(=O)N[C@H](Cc1ccccc1)C(=O)O)C(C)C | 0.09 | 6.46 µM | – | Kb [2]: 4.9 µM
CCCCCCCCCCCCCCCC(=O)Oc1ccc(C[C@H](NC(=O)[C@@H](NC(=O)[C@H](CCCN=C(N)N)NC(=O)CNC)C(C)C)C(=O)N[C@H](C(=O)N[C@@H](Cc2c[nH]cn2)C(=O)N2CCC[C@H]2C(=O)N[C@@H](Cc2ccccc2)C(=O)O)C(C)C)cc1 [listing 2 of 2 here] | – | – | 7.61 | –
CCCCCCCCCCCCCCCC(=O)Oc1ccc(C[C@H](NC(=O)[C@@H](NC(=O)[C@H](CCCNC(=N)N)NC(=O)CNC)C(C)C)C(=O)N[C@H](C(=O)N[C@@H](Cc2cnc[nH]2)C(=O)N2CCC[C@H]2C(=O)N[C@H](Cc2ccc3ccccc3c2)C(=O)O)C(C)C)cc1 | – | 0.224 µM | – | Kb [2]: 0.102 µM
CC(C)[C@H](NC(=O)[C@H](CCCN=C(N)N)NC(=O)[C@@H](N)CO)C(=O)N[C@@H](Cc1ccc(O)cc1)C(=O)N[C@H](C(=O)N[C@@H](Cc1c[nH]cn1)C(=O)N1CCC[C@H]1C(=O)N[C@@H](Cc1ccccc1)C(=O)O)C(C)C (H-SRVYVHPF-OH) | 75.8 | – | 7.68 | RA [4]: 22.4
